Rows were chosen to be rich in hits. Some 2.1% of all compounds tested hit in one or more screens of this group.
APOBEC3A inh – human APOBEC3A DNA deaminase inhibition | P31941 | recombinant A3A, FAM/TAMRA ssDNA deamination fluorescence | inhibition, % at 20 µM | 330,000 compounds, 0.41% hits | AID 493011;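 active means at least 40% inhibition at 20 µM here, with at most 30% in a related deaminase screen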;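 further: plate controls were A3A with DMSO for no effect and wells lacking A3A enzyme for full effect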
Target sequence (P31941 whole entry, looked up): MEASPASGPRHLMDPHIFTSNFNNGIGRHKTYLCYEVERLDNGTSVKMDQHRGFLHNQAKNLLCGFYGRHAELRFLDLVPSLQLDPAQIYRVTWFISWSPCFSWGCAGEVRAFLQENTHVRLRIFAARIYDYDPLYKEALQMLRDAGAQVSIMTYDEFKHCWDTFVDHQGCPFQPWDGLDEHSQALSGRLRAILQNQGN
ASAP1 GAP inh – blocks human ASAP1-stimulated Arf1 GTP hydrolysis; Q9ULH1; GDP FP detection; inhibition, % at 16.5 µM; 360,000 compounds, 0.19% hits; AID 624377; in the data active means inhibition above about 25%;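 further: 0% = vehicle with enzyme and substrate and 100% = no enzyme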
A3G deaminase – blocks human APOBEC3G single-stranded DNA deamination; Q9HC16; recombinant A3G, ssDNA deamination FAM/TAMRA fluorescence; inhibition, % at 20 µM; 330,000 compounds, 0.28% hits; AID 493012;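 active means inhibition of at least 40% at 20 µM, with no more than 30% in the related APOBEC3A deaminase screen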;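 further: plate controls were DMSO wells with A3G for no effect and wells lacking A3G enzyme for full effect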
ARFGAP1 inhibitor – rat ARFGAP1 inhibition; Q62848; Arfgap1-stimulated ARF1 GTP hydrolysis, GDP FP detection; inhibition, % at 16.5 µM; 360,000 compounds, 0.26% hits; AID 651572;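 active means inhibition above a per-plate limit, mean inhibition of low control wells plus 3 SD, cut at about 25% in these data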;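 further: 0% = DMSO wells with enzyme and 100% = wells lacking Arfgap1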
Target sequence (Q62848 1-136 limits assumed): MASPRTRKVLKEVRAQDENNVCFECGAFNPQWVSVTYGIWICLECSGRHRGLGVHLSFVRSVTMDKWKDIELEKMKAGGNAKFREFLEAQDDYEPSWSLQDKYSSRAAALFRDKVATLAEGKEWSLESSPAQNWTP
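System: truncated rat Arfgap1 GAP domain / Benchmarks: high control wells lacking Arfgap1, low control full reaction with DMSO / Times: compound-enzyme preincubation 20 min, reaction 120 min, detection 60 min, 25 °C / Repeats: one replicate per compound / Also added: human ARF1(Δ1-17)-GTP substrate / Measured by: Tracer-displacement fluorescence polarization with EDTA stop, 620/688 nm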
C2C12 statin – suppressors of simvastatin-induced myotoxicity in C2C12 myotubes; ATP luminescence, 48 h; scaled: DMSO 0, geranylgeraniol control 100; rescue of ATP level, % at 7.49 µM; 330,000 compounds, 0.78% hits;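 active means mean ATP rescue above about 67%, or every replicate alone reaching that limit, limit read from the data, passing the limit was not always enough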;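 further: myotubes were challenged with 10 µM simvastatin during compound exposure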
Mot1-301 SUMO – blocks SUMOylation pathway, rescuing yeast Mot1-301 growth; S. cerevisiae Mot1-301 growth rescue, ATP luminescence, 38.5C; percent above DMSO median, 100 means doubled; growth rescue, % at 18.8 µM; 320,000 compounds, 1% hits;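 active means every valid replicate shows activation above 250% relative to neutral control wells; inactive means the rest, any valid replicate at or below 250%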;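 further: OY570 slx delta 5 strain wells were the positive control but not used for scaling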
An asterisk follows results filed as active; . = no result given.

SMILES	APOBEC3A inh	ASAP1 GAP inh	A3G deaminase	ARFGAP1 inhibitor	C2C12 statin	Mot1-301 SUMO
COCc1nc2ccccc2n1Cc1ccc(Br)cc1	2.3	2.9	-2.9	-4.3	78.8*	-23.9
CC(=O)c1ccc(Nc2cc(C)nc3c(C)cccc23)cc1	-2.9	-11.1	-2.5	-0.7	-50.9	22.4
COc1ccccc1-c1ccc2n(c1=O)C[C@H]1[C@H](CO)[C@@H](C(=O)N(C)C)N(CC3CCOCC3)[C@@H]21	.	.	.	.	-1.3	.
CC(=O)c1ccc(OCC(O)CN2CC(C)OC(C)C2)cc1 (stereo not given)	-0.2	-0.7	-2.6	-7.5	3.2	18.4
C[C@H](CO)N1C[C@H](C)[C@@H](CN(C)C)Oc2ccc(NC(=O)CCN3CCOCC3)cc2C1=O	.	.	.	.	-11.6	.
Cc1cccc(/C=N\Nc2cn[nH]c(=O)c2Cl)c1	-0.4	-7.9	-3.8	-2.8	101.8*	-7.5
NC(=O)c1ncc(C(F)(F)F)cc1Oc1cccc(C(F)(F)F)c1	-2.4	-21.2	-0.8	3.6	21.0	309.3*
Cc1ccc(-c2ccc(/C=N/NC(N)=S)o2)cc1	-6.8	-7.7	-4.2	4.8	.	69.1
COc1ccc(NC2=C(c3ccc(OC)cc3)C(=O)c3ccccc32)cc1	0.4	-5.4	-4.3	-4.0	.	8.8
Cc1cc(C)n2c(SCc3c(C)noc3C)nnc2n1	3.8	-6.5	1.0	6.2	92.5*	-6.8
CCN(C(=O)COC(=O)c1ccc(O)cc1)c1cccc2ccccc12	-0.8	-4.7	-0.5	4.2	.	26.8
O=C(O)CC/C(=N\Nc1ccc([N+](=O)[O-])cc1)c1ccccc1	-0.1	-2.3	-4.8	-14.7	11.7	367.3*
N/C(=N\OC(=O)Cc1ccc([N+](=O)[O-])cc1)c1cccc(Br)c1	0.2	2.4	-4.5	3.8	.	-11.5
Cc1ccc(C)c(OCCCN2CCc3ccccc3C2)c1	-1.0	11.3	-2.1	6.7	8.3	320.5*
CCOC(=O)c1c(NC(=O)c2ccoc2C)sc(C)c1C	-1.9	-14.4	-4.8	-1.9	.	-13.8
CCOC(=O)N1CCN(c2c(N3CCN(C(=O)OCC)CC3)c(=O)c2=O)CC1	3.8	-14.6	-2.7	-14.7	4.3	-4.9
O=C1CCC(C(=O)OCc2ccccc2)N1 (stereo not given)	18.1	9.0	1.4	-5.3	31.4	-17.1
COc1ccc(S(=O)(=O)Nc2cc3c4c(oc3c3ccccc23)CCCC4=O)cc1	-4.4	5.0	-5.8	10.9	76.8*	-9.5
COc1cnc(SCc2c(Cl)cccc2Cl)nc1Cl	-3.6	5.4	-1.6	4.1	88.2*	-17.5
C[C@H](NC(=O)C[C@H]1C[C@@H]2c3cc(NC(=O)C4CCOCC4)ccc3O[C@@H]2[C@@H](CO)O1)c1ccccc1	.	.	.	.	-5.6	.
Cc1cccc(S(=O)(=O)N2CC[C@@H]3[C@H]2c2cc(C#Cc4cccnc4)ccc2N[C@@H]3CO)c1	.	.	.	.	-37.4	.
O=S(=O)(c1cccc(F)c1)N1CC[C@@H]2[C@@H](CO)Nc3ccc(-c4cccc(F)c4)cc3[C@@H]21	.	.	.	.	20.3	.
CC(C(=O)Nc1ccc(C(=O)O)c(O)c1)N1C(=O)/C(=C\c2ccco2)SC1=S (stereo not given)	90.5	.	68.7	.	125.8*	3.2
CN1CCN(C(=O)C[C@H]2CC[C@H]3[C@@H](COC[C@@H](O)CN3S(=O)(=O)c3cccc(Cl)c3)O2)CC1	.	.	.	.	-16.7	.
CC(C)c1cc(C(=O)Nc2ccc3c(c2)OCO3)no1	-1.3	6.2	-3.6	-24.3	83.2*	37.3
SMILES	APOBEC3A inh	ASAP1 GAP inh	A3G deaminase	ARFGAP1 inhibitor	C2C12 statin	Mot1-301 SUMO
COc1cc2sc3cc(NCCCN4CCOCC4)ccc3c(=O)c2cc1OC	2.6	11.2	-2.6	31.5*	6.3	3.7
Cc1nnsc1NC(=O)OCc1ccccc1Cl	-2.3	4.3	-1.9	13.6	0.1	3.6
CCn1nc(NC(=O)c2cccs2)c2cc3ccccc3nc21	-4.0	1.3	-5.7	9.3	.	5.2
COc1ccc2oc(=O)cc(CN3CCN(Cc4ccc(OC)c(OC)c4OC)CC3)c2c1	-5.3	-5.7	-8.5	1.3	122.9*	-8.8
COc1ccc(NC(=O)N(C)C[C@@H]2Oc3ccc(NS(=O)(=O)c4ccc(OC)cc4)cc3C(=O)N([C@@H](C)CO)C[C@@H]2C)cc1	.	.	.	.	9.2	.
COC(=O)Nc1ccc(Oc2ccccc2)cc1	1.7	-6.3	-4.3	-4.5	-4.6	278.1*
O=C(Nc1ccc(Cl)cc1)N[C@@H]1CC[C@@H](CCNC(=O)c2ccccc2F)O[C@@H]1CO	.	.	.	.	-1.6	.
